For 37 sequences, folding enthalpy and Tm results are on record in the array DNA melting data of Ke et al. (doi:10.1101/2024.01.08.574731).

The nature of series [1]: folding enthalpy; higher = less favourable; fluorescence melt of hairpins on a sequencing array, two-state fit. Particulars: sodium 0.088 M. Put shortly:
(§1)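 Hairpins were imaged by Cy3 fluorescence on a sequenced MiSeq flow cell with annealed Cy3 and quencher oligos, in 50 mM Na-HEPES pH 8.0, 25 mM NaCl, in 2.5 °C steps up to 60 °C. Bootstrapped two-state fits of normalised signals gave melting temperature and folding enthalpy. Four replicates were combined by inverse variance, and fitted temperatures were raised by 9.35 °C to match UV melts.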

Series [2] is described as follows: melting temperature; fluorescence melt of hairpins on a sequencing array, two-state fit, raised by 9.35 °C to match UV melts. Particulars: sodium 0.088 M. Put shortly: as §1

GTCGGTGGAAACACCGGC (.(((((....))))).): the folding enthalpy in series [1] was -23.8 kcal/mol. In addition, the Tm in series [2] was found to be 63.2 °C.

GTCACGGGAAACCATGAC ((((.((....)).)))): the folding enthalpy in series [1] is -29.9 kcal/mol. Further, the Tm in series [2] amounted to 41.7 °C.

With GATCTGGATGCAGATC ((((((....)))))), the folding enthalpy in series [1] was -35.5 kcal/mol. The Tm in series [2] was determined as 50.8 °C.

Turning to GATCAGCGTACTGATC ((((((....)))))), the folding enthalpy in series [1] is -30.2 kcal/mol. Further, the Tm in series [2] came to 51.6 °C.

For GATCTCCCGGGAGATC ((((((....)))))), the folding enthalpy in series [1] is -52.9 kcal/mol. In series [2], the Tm is 58.3 °C.

As for GGGTAACCGAAAGGTCCC (((..(((....)))))), in series [1], the folding enthalpy is -18 kcal/mol. Moreover, the Tm in series [2] was 45.8 °C.

As to GACTCCCGAAAGGGTGTC (((.(((....))).))), in series [1], the folding enthalpy is -33.1 kcal/mol. For the same sequence, the Tm in series [2] was found to be 58.3 °C.

Consider GATCCCCACCGGGATC ((((((....)))))), for which the folding enthalpy in series [1] is -34.7 kcal/mol. In addition, the Tm in series [2] amounted to 57.3 °C.

For the sequence GCTTCGCGAAAGCATAGC (((..((....))..))), in series [1], the folding enthalpy is -14.5 kcal/mol. Also, the Tm in series [2] came out at 36.3 °C.

Regarding GTATAGACGAAAGTCTAC (((..(((....)))))), the folding enthalpy in series [1] was -10.5 kcal/mol. The Tm in series [2] was 33.5 °C.

Consider GGGGACGGAAACACCCCC ((((..(....)..)))), for which the folding enthalpy in series [1] is -22.6 kcal/mol. Besides, the Tm in series [2] stood at 34.8 °C.

On to GTTCGACGAAAGTCCAAC (((.(((....))).))), for which the folding enthalpy in series [1] is -19.8 kcal/mol. Further, the Tm in series [2] worked out at 34.5 °C.

On to ACGATGAAAATCGT (((((....))))), for which the folding enthalpy in series [1] was -19 kcal/mol. Besides, the Tm in series [2] was determined as 51 °C.

Consider CCGTGGAAACACGG (((((....))))), for which the folding enthalpy in series [1] was -29.2 kcal/mol. The Tm in series [2] is 59.1 °C.

Take GCGAAACGAAAGTTGCGC (((.(((....))).))): the folding enthalpy in series [1] is -35.8 kcal/mol. Further, the Tm in series [2] turned out to be 65.7 °C.

As for GCCCTCGGAAACAAGGGC (((((.(....).))))), the folding enthalpy in series [1] is -35.8 kcal/mol. The Tm in series [2] came out at 49.6 °C.

Regarding GAGACGGGAAACCATCTC ((((.((....)).)))), the folding enthalpy in series [1] was -24.5 kcal/mol. In addition, the Tm in series [2] was determined as 36.8 °C.

For GGCCTGGGAAACCAGACC ((.((((....)))).)), the folding enthalpy in series [1] was -30.1 kcal/mol. For the same sequence, the Tm in series [2] is 49 °C.

For GCACTGGGAAACCAGCGC ((.((((....)))).)), the folding enthalpy in series [1] was -40.7 kcal/mol. In series [2], the Tm was found to be 51.9 °C.

With GATCGCGAAAGCGGCATC ((((((....)))..))), the folding enthalpy in series [1] is -7.52 kcal/mol. Also, the Tm in series [2] worked out at 32.1 °C.

On to GTGGTTGGAAACAACCAC (((((((....))))))), for which the folding enthalpy in series [1] is -44.5 kcal/mol. The Tm in series [2] is 65.7 °C.

As to GAGATCCGAAAGGACCTC (((.(((....))).))), the folding enthalpy in series [1] is -28.4 kcal/mol. Besides, in series [2], the Tm is 47.1 °C.

For GATCTAGCCTTAGATC ((((((....)))))), the folding enthalpy in series [1] was -38.6 kcal/mol. The Tm in series [2] amounted to 44.4 °C.

In the case of GTAGCCGAAAGGCAATAC ((((((....)))..))), the folding enthalpy in series [1] was -9.85 kcal/mol. For the same sequence, the Tm in series [2] worked out at 31.2 °C.

In the case of GCCCCTGCGAAAGCAGGC (((..(((....)))))), the folding enthalpy in series [1] was -4.68 kcal/mol. Further, the Tm in series [2] was 42.4 °C.

On to GATCGACTTGTCGATC ((((((....)))))), for which the folding enthalpy in series [1] was -43.2 kcal/mol. The Tm in series [2] turned out to be 68.3 °C.

As for GAGCGGCCGAAAGGCCTC (((..(((....)))))), the folding enthalpy in series [1] is -6.54 kcal/mol. The Tm in series [2] was 28 °C.

Take GTAGTGACGAAAGTCTAC (((..(((....)))))): the folding enthalpy in series [1] was -15.9 kcal/mol. The Tm in series [2] was found to be 29.7 °C.

As to GCCCGTCGAAAGACAGGC (((.(((....))).))), in series [1], the folding enthalpy is -39 kcal/mol. In addition, the Tm in series [2] came out at 55.3 °C.

With GATCGATTTATCGATC ((((((....)))))), the folding enthalpy in series [1] was -44.8 kcal/mol. Moreover, the Tm in series [2] stood at 59.7 °C.

For GATCGCTACTGCGATC ((((((....)))))), the folding enthalpy in series [1] was -34.5 kcal/mol. For the same sequence, in series [2], the Tm worked out at 68.5 °C.

With GATCGGCGGCCCGATC ((((((....)))))), the folding enthalpy in series [1] was -35.4 kcal/mol. Also, the Tm in series [2] was found to be 55.5 °C.

Take GGGTGCGAAAGCACGCCC ((((((....)))..))): the folding enthalpy in series [1] is -10.2 kcal/mol. For the same sequence, the Tm in series [2] came to 55.3 °C.

Regarding GGAAGCGAAAGCTAATCC ((((((....)))..))), in series [1], the folding enthalpy is -12 kcal/mol. The Tm in series [2] stood at 26.7 °C.

For GAAGCGGAAACGCTTC ((((((....)))))), the folding enthalpy in series [1] was -33.6 kcal/mol. The Tm in series [2] amounted to 67.6 °C.

Turning to GGCCGCCGAAAGGCAGCC (((.(((....))).))), in series [1], the folding enthalpy is -25.5 kcal/mol. Besides, in series [2], the Tm worked out at 67.4 °C.

Take GATCATAGACATGATC ((((((....)))))): in series [1], the folding enthalpy was -34.4 kcal/mol. Also, the Tm in series [2] came out at 45.7 °C.
